Data from ChEMBL document CHEMBL4251608, “Emimycin and its nucleoside derivatives: Synthesis and antiviral activity” (Eur J Med Chem, 2018).
Calls of active or inactive are those of the source. The rule behind the calls is not given here.

Columns and labels:
[1] = Cytotoxicity against HEL cells assessed as reduction in cell viability after 3 days by coulter counting method; assay type: cell-based; details: human
Procedure, shortened: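 HEL fibroblasts seeded at 5 x 10^3 cells/well, left to proliferate 24 h, then given medium with varying compound concentrations. After 3 days at 37 °C, cells counted with a Coulter counter.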

[2] = tested on: Human alphaherpesvirus 1; experiment: Antiviral activity against acyclovir-resistant HSV1 KOS harboring TK- mutant infected in HEL cells assessed as reduction in virus-induced cytopathic effect after 2 to 3 days; assay type: functional, organism-based; details: Human alphaherpesvirus 1, KOS
Procedure, shortened: (§1)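 Confluent HEL fibroblasts were infected with 100 CCID50 of HSV. After 2 h adsorption the virus was removed and cells were incubated with varying compound concentrations. Virus-induced cytopathicity was scored 2-3 days post-infection. […] Data are the mean of two independent experiments.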

[3] = tested on: Human alphaherpesvirus 1; experiment: Antiviral activity against HSV1 KOS infected in HEL cells assessed as reduction in virus-induced cytopathic effect after 2 to 3 days; assay type: functional, organism-based; details: Human alphaherpesvirus 1, KOS; procedure, shortened: as §1
[4] = Cytotoxicity against HEL cells assessed as alteration in cell morphology after 3 days by microscopic method; assay type: cell-based; details: human
Procedure, shortened: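 HEL cells were treated with test compounds. MCC is the minimum concentration causing a microscopically detectable alteration of cell morphology. Data are the mean of two independent experiments.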

[5] = tested on: Human alphaherpesvirus 3; experiment: Antiviral activity against TK-positive VZV Oka infected in HEL cells assessed as reduction in plaque formation after 5 days; assay type: functional, organism-based; details: Human alphaherpesvirus 3, strain Oka vaccine, 120 h
[6] = tested on: Human alphaherpesvirus 3; experiment: Antiviral activity against TK-defecient VZV 07-1 infected in HEL cells assessed as reduction in plaque formation after 5 days; assay type: functional, organism-based; details: Human alphaherpesvirus 3, 07-1, HEL, 120 h
[7] = Cytotoxicity against MDCK cells assessed as reduction in cell viability by MTS assay; assay type: cell-based, Canis lupus familiaris; details: dog
[8] = Cytotoxicity against MDCK cells assessed as alteration in cell morphology by microscopic method; assay type: cell-based, Canis lupus familiaris; details: dog
Procedure, shortened: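 MDCK cells exposed to compounds (up to 100 µM) and examined microscopically. MCC taken as the minimum concentration causing a detectable alteration of normal cell morphology.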

[9] = tested on: Respiratory syncytial virus; experiment: Antiviral activity against RSV infected in human HeLa cells at 100 uM; assay type: functional, organism-based
[10] = tested on: H3N2 subtype; experiment: Antiviral activity against Influenza A virus A/HK/7/87(H3N2) infected in MDCK cells assessed as reduction in virus-induced cytopathic effect by MTS assay; assay type: functional, organism-based; details: A/Hong Kong/7/1987(H3N2)
[11] = tested on: Influenza A virus; experiment: Antiviral activity against Influenza A virus A/Ned/378/05(H1N1) infected in MDCK cells assessed as reduction in virus-induced cytopathic effect by MTS assay; assay type: functional, organism-based
[12] = tested on: Influenza B virus; experiment: Antiviral activity against Influenza B virus B/Ned/537/05 infected in MDCK cells assessed as reduction in virus-induced cytopathic effect by MTS assay; assay type: functional, organism-based; details: B/Ned/537/05, MDCK
[13] = tested on: HeLa; experiment: Cytotoxicity against human HeLa cells at 100 uM; assay type: cell-based
[14] = tested on: Human alphaherpesvirus 2; experiment: Antiviral activity against HSV2 strain G infected in HEL cells assessed as reduction in virus-induced cytopathic effect after 2 to 3 days; assay type: functional, organism-based; details: Human alphaherpesvirus 2, strain G; procedure, shortened: as §1
[15] = tested on: Human betaherpesvirus 5; experiment: Antiviral activity against HCMV AD169 infected in HEL cells assessed as reduction in virus-induced cytopathic effect after 6 to 7 days; assay type: functional, organism-based; details: Human betaherpesvirus 5, AD169, HEL
Procedure, shortened: (§2)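 Confluent HEL fibroblasts were inoculated with 100 CCID50 of HCMV. After 2 h adsorption the inoculum was removed and cells were incubated with varying compound concentrations. Viral cytopathicity was recorded 6-7 days post-infection. […] Data are the mean of two independent experiments.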

[16] = tested on: Human betaherpesvirus 5; experiment: Antiviral activity against HCMV Davis infected in HEL cells assessed as reduction in virus-induced cytopathic effect after 6 to 7 days; assay type: functional, organism-based; details: Human betaherpesvirus 5, Davis; procedure, shortened: as §2
[17] = tested on: Human alphaherpesvirus 1; experiment: Ratio of EC50 for acyclovir-resistant HSV1 KOS harboring TK- mutant infected in HEL cells to EC50 for HSV1 KOS infected in HEL cells; assay type: functional
Procedure, shortened: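 HEL fibroblasts were infected with 100 CCID50 of TK− ACV-resistant HSV-1 KOS or wild-type KOS, with 2 h adsorption, then incubated with varying compound concentrations. Cytopathicity was read at 2-3 days to give EC50 values. The ratio is TK− EC50 divided by wild-type EC50.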

[18] = Ratio of EC50 for TK-defecient VZV 07-1 infected in HEL cells to EC50 for TK-positive VZV Oka infected in HEL cells; assay type: functional
Procedure, shortened: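 Confluent HEL fibroblasts were inoculated with 20 PFU of VZV, either TK− strain 07−1 or Oka. After 2 h adsorption the inoculum was removed and compound was added at varying concentrations. […] The ratio is the TK− EC50 over the Oka EC50.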

[19] = Selectivity index, ratio of CC50 for HEL cells to EC50 for TK-positive VZV Oka infected in HEL cells; assay type: toxicity, cell-based; details: human, read-out: Ratio CC50/EC50
Procedure, shortened: (§3)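 SI = CC50/EC50, with both values from HEL fibroblasts. For the antiviral part, confluent cultures were inoculated with 100 CCID50 (HSV) or 20 PFU (VZV Oka). After 2 h adsorption the inoculum was removed and compounds added. Cytopathicity was scored at 2-3 days (HSV) and plaques at 5 days (VZV). CC50 came from Coulter counting of cell growth after 3 days.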

[20] = Selectivity index, ratio of CC50 for HEL cells to EC50 for HSV1 KOS infected in HEL cells; assay type: toxicity, cell-based; details: human, read-out: Ratio CC50/EC50; procedure, shortened: as §3
[21] = Selectivity index, ratio of CC50 for HEL cells to EC50 for HSV2 strain G infected in HEL cells; assay type: toxicity, cell-based; details: human, read-out: Ratio CC50/EC50; procedure, shortened: as §3
[22] = tested on: Enterococcus faecium; experiment: Antibacterial activity against Streptococcus faecium; assay type: functional, organism-based
[23] = tested on: Escherichia coli; experiment: Antibacterial activity against Escherichia coli; assay type: functional, organism-based

SMILES | CC50 at 72 h [1] | EC50 [2] | EC50 [3] | EC50 [5] | EC50 [6] | CC50 [7] | MCC [8] | Activity [9] | EC50 [10] | EC50 [11] | EC50 [12] | Activity [13] | EC50 [14] | EC50 [15] | EC50 [16] | other results
Nc1nc2c(ncn2COCCO)c(=O)[nH]1 [ACYCLOVIR] | > 444 µM | 88.8 µM | 0.38 µM |  |  |  |  |  |  |  |  |  |  |  |  | MCC at 72 h [4]: > 444 µM
O=c1[nH]c(=O)n([C@H]2C[C@H](O)[C@@H](CO)O2)cc1/C=C/Br [BRIVUDINE] | > 300 µM | 20.1 µM | 0.068 µM | 0.035 µM | 6.66 µM |  |  |  |  |  |  |  |  |  |  | MCC at 72 h [4]: > 300 µM
Cc1cn([C@@H]2O[C@H](CO)[C@@H](O)[C@H]2O)c(=O)c[n+]1[O-] |  |  |  |  |  | > 100 µM | > 100 µM | inactive | > 100 µM | > 100 µM | > 100 µM | Non-Toxic |  |  |  | 
CCc1cn([C@@H]2O[C@H](CO)[C@@H](O)[C@H]2O)c(=O)c[n+]1[O-] |  |  |  |  |  | > 100 µM | > 100 µM | inactive | > 100 µM | > 100 µM | > 100 µM | Non-Toxic |  |  |  | 
O=c1c[n+]([O-])ccn1[C@@H]1C[C@H](O)[C@@H](CO)O1 | > 438 µM | > 438 µM | > 438 µM | 438 µM | > 438 µM |  |  |  |  |  |  |  | > 438 µM | > 87 µM | > 438 µM | 
Cc1cn([C@@H]2C[C@H](O)[C@@H](CO)O2)c(=O)c[n+]1[O-] | > 412 µM | > 412 µM | > 412 µM | 328 µM | > 412 µM |  |  |  |  |  |  |  | > 412 µM | > 82 µM | > 412 µM | 
CCc1cn([C@H]2C[C@H](O)[C@@H](CO)O2)c(=O)c[n+]1[O-] | > 390 µM | > 390 µM | 8.55 µM | 7.77 µM | 138 µM |  |  |  |  |  |  |  | 145 µM | > 78 µM | > 78 µM | 
Cc1cn([C@H]2C[C@H](O)[C@@H](CO)O2)c(=O)c[n+]1[O-] | > 412 µM | 59.4 µM | 1.79 µM | 0.99 µM | 6.91 µM |  |  |  |  |  |  |  | 17.5 µM | > 412 µM | > 412 µM | Ratio EC50 [17]: 30; Ratio EC50 [18]: 7; selectivity ratio [19]: > 416; selectivity ratio [20]: 230; MCC at 72 h [4]: 169 µM; selectivity ratio [21]: 24
Cc1c[nH]c(=O)c[n+]1[O-] |  |  |  |  |  | > 100 µM | > 100 µM | inactive | > 100 µM | > 100 µM | > 100 µM | Non-Toxic |  |  |  | 
CCc1cn([C@@H]2C[C@H](O)[C@@H](CO)O2)c(=O)c[n+]1[O-] | > 390 µM | > 390 µM | 174 µM | 142 µM | 174 µM |  |  |  |  |  |  |  | 204 µM | > 78 µM | > 78 µM | 
O=c1c[n+]([O-])ccn1[C@H]1O[C@H](CO)[C@@H](O)[C@H]1O |  |  |  |  |  | > 100 µM | > 100 µM | inactive | > 100 µM | > 100 µM | > 100 µM | Non-Toxic |  |  |  | 
CCc1cn([C@H]2O[C@H](CO)[C@@H](O)[C@H]2O)c(=O)c[n+]1[O-] |  |  |  |  |  | > 100 µM | > 100 µM | inactive | > 100 µM | > 100 µM | > 100 µM | Non-Toxic |  |  |  | 
O=c1c[n+]([O-])ccn1[C@H]1C[C@H](O)[C@@H](CO)O1 | > 438 µM | > 438 µM | > 438 µM | > 438 µM | > 438 µM |  |  |  |  |  |  |  | > 438 µM | > 438 µM | > 438 µM | 
CCc1c[nH]c(=O)c[n+]1[O-] |  |  |  |  |  | > 100 µM | > 100 µM | inactive | > 100 µM | > 100 µM | > 100 µM | Non-Toxic |  |  |  | 
O=c1c[n+]([O-])ccn1[C@@H]1O[C@H](CO)[C@@H](O)[C@H]1O |  |  |  |  |  | > 100 µM | > 100 µM | inactive | > 100 µM | > 100 µM | > 100 µM | Non-Toxic |  |  |  | 
Nc1ccn(C[C@@H](CO)OCP(=O)(O)O)c(=O)n1 [CIDOFOVIR] | > 358 µM | 1.56 µM | 2.81 µM |  |  |  |  |  |  |  |  |  | 1.97 µM | 1.04 µM | 1.58 µM | MCC at 72 h [4]: > 358 µM
Cc1cn([C@H]2O[C@H](CO)[C@@H](O)[C@H]2O)c(=O)c[n+]1[O-] |  |  |  |  |  | > 100 µM | > 100 µM | inactive | > 100 µM | > 100 µM | > 100 µM | Non-Toxic |  |  |  | 
O=c1c[n+]([O-])cc[nH]1 |  |  |  |  |  | > 100 µM | > 100 µM | inactive | > 100 µM | > 100 µM | > 100 µM | Non-Toxic |  |  |  | EC50 [22]: 8 µM; EC50 [23]: 10 µM
